From ChEMBL document CHEMBL4823320, “SAR of novel benzothiazoles targeting an allosteric pocket of DENV and ZIKV NS2B/NS3 proteases” (Bioorg Med Chem, 2021)
pIC50: −log10 of the molar value. The source made the active and inactive calls. The calls are words filed in the database; no cut-off is given here.

Tests used:
[1] = Chemical stability of compound in tris assay buffer at pH 9 measured after 15 mins by HPLC/MS analysis; assay type: physicochemical; settings: pH 9, 0.25 h
Method in brief: (§1)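 Compound incubated in protease assay buffer (Tris pH 9.0) under simulated assay conditions and analysed by HPLC/MS after 15 min, 90 min and 20 h. Stability is the compound peak integral in the 210 nm UV trace as a proportion of the total integral.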

Genome polyprotein = Genome polyprotein (dengue virus type 2, UniProt P29990); assay: Inhibition of DENV2 NS2B-NS3 protease expressed in Escherichia coli BL21(DE3) using Boc-Gly-Arg-Arg-AMC as substrate by FRET assay
Method in brief: (§2)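 Recombinant His-tagged NS2B/NS3 protease, expressed in E. coli BL21-Gold (DE3) (1 mM IPTG, 20 °C, 16 h) and purified by Ni affinity and size exclusion. Assayed in 50 mM Tris pH 9.0, 20% glycerol, 1 mM Chaps, with 100 μM Boc-Gly-Arg-Arg-AMC. Fluorescence read every 30 s for 10 min at 25 °C; inhibitor 0.01–100 μM. IC50 from a four-parameter fit of hydrolysis rate; ≥3 independent experiments.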

[2] = Chemical stability of compound in cell culture conditions at pH 7.4 HEPES buffer measured after 90 mins by HPLC/MS analysis; assay type: physicochemical; settings: read-out: Stabilty
Method in brief: (§3)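 Compound incubated under simulated cell-assay conditions (HEPES pH 7.4) and analysed by HPLC/MS after 15 min, 90 min and 20 h. Stability is the compound peak integral in the 210 nm UV trace as a fraction of the total integral.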

[3] = Chemical stability of compound in tris assay buffer at pH 9 measured after 90 mins by HPLC/MS analysis; assay type: physicochemical; settings: pH 9, 1.5 h; method in brief: as §1
[4] = Chemical stability of compound in cell culture conditions at pH 7.4 HEPES buffer measured after 15 mins by HPLC/MS analysis; assay type: physicochemical; settings: read-out: Stabilty; method in brief: as §3
[5] = target: Chymotrypsin (Homo sapiens) (UniProt Q99895+P17538+P40313+Q6GPI1); assay: Inhibition of Chymotrypsin (unknown origin) assessed as residual enzyme activity at 20 uM by FRET assay relative to control; assay type: protein assay
Method in brief: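 α-Chymotrypsin in 50 mM Tris pH 8.0, 100 mM NaCl with Succ-Leu-Tyr-AMC. Compound at 20 µM, read every 30 s for 10 min at 25 °C. Residual activity is relative to DMSO control; mean ± SD, ≥3 independent measurements.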

[6] = Chemical stability of compound in tris assay buffer at pH 9 measured after 20 hrs by HPLC/MS analysis; assay type: physicochemical; settings: pH 9, 20 h; method in brief: as §1
Trypsin (Homo sapiens) = Trypsin (Homo sapiens) (UniProt P07477+P07478+P35030); assay: Inhibition of Trypsin (unknown origin) assessed as residual enzyme activity at 20 uM by FRET assay relative to control; assay type: protein assay
Method in brief: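 Trypsin in 50 mM Tris pH 8.0, 100 mM NaCl, 5 mM EDTA with 40 µM Z-Phe-Arg-AMC. Compound at 20 µM, read every 30 s for 10 min at 25 °C. Residual activity is relative to DMSO control; mean ± SD, ≥3 independent measurements.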

[7] = target: T1, Sortase A (Staphylococcus aureus) (UniProt Q9S446); assay: Inhibition of staphylococcus aureus Sortase A protease assessed as residual enzyme activity at 20 uM by FRET assay relative to control
T1 sequence (whole entry): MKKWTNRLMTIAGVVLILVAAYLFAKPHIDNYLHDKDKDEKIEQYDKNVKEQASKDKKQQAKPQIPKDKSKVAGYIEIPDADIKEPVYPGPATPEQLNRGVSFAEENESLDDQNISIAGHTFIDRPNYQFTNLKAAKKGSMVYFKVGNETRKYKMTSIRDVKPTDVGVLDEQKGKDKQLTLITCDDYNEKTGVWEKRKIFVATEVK
Method in brief: (§4)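 Compound at 20 µM, read every 30 s for 10 min at 25 °C. Residual activity is relative to DMSO control; mean ± SD, ≥3 independent measurements.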

[8] = Chemical stability of compound in cell culture conditions at pH 7.4 HEPES buffer measured after 20 hrs by HPLC/MS analysis; assay type: physicochemical; settings: read-out: Stabilty; method in brief: as §3
Nonstructural protein 3 = Nonstructural protein 3 (Zika virus, UniProt A0A024AXB9); assay: Inhibition of ZIKV NS2B-NS3 protease expressed in Escherichia coli BL21(DE3) using Boc-Gly-Arg-Arg-AMC as substrate by FRET assay
Method in brief: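 His-tagged ZIKV NS2B/NS3 protease in 50 mM Tris pH 9.0, 20% glycerol, 1 mM CHAPS with 100 µM Boc-Gly-Arg-Arg-AMC. Dilution series 0.01–100 µM, read every 30 s for 10 min at 25 °C. IC50 from a four-parameter fit of hydrolysis rate; mean ± SD of ≥3 independent measurements.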

[9] = target: Urokinase-type plasminogen activator (Homo sapiens) (UniProt P00749); assay: Inhibition of Urokinase plasminogen activator (unknown origin) assessed as residual enzyme activity at 20 uM by FRET assay relative to control
Method in brief: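 Urokinase plasminogen activator in 50 mM Tris pH 7.4, 50 mM NaCl, 0.5 mM EDTA with 240 µM Z-Gly-Gly-Arg-AMC. Compound at 20 µM, read every 30 s for 10 min at 25 °C. Residual activity is relative to DMSO control; mean ± SD, ≥3 independent measurements.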

[10] = tested on: Severe acute respiratory syndrome coronavirus 2; assay: Inhibition of SARS-CoV-2 Main protease assessed as residual enzyme activity at 20 uM by FRET assay relative to control
Method in brief: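 Compound at 20 μM; fluorescence read every 30 s for 10 min at 25 °C. Residual activity expressed relative to DMSO control; mean of ≥3 independent measurements.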

[11] = target: Prothrombin (Homo sapiens) (UniProt P00734); assay: Inhibition of Thrombin (unknown origin) assessed as residual enzyme activity at 20 uM by FRET assay relative to control; method in brief: as §4
[12] = Inhibition of Rhodesain (unknown origin) assessed as residual enzyme activity at 20 uM by FRET assay relative to control
Method in brief: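 Compound at 20 µM, fluorescence read every 30 s for 10 min at 25 °C. Residual activity is relative to DMSO control; mean ± SD, ≥3 independent measurements.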

[13] = target: Genome polyprotein (dengue virus type 2) (UniProt P29990); assay: Inhibition of DENV2 NS2B-NS3 protease expressed in Escherichia coli BL21(DE3) using Boc-Gly-Arg-Arg-AMC as substrate at 100 uM by FRET assay
Method in brief: (§5)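 His-tagged NS2B/NS3 protease, purified by Ni affinity and size exclusion, in 50 mM Tris pH 9.0, 20% glycerol, 1 mM CHAPS with 100 µM Boc-Gly-Arg-Arg-AMC. Fluorescence is read every 30 s for 10 min at 25 °C. Percent inhibition is at a single inhibitor concentration of 20, 100 or 200 µM; ≥3 independent measurements.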

[14] = target: T2, Nonstructural protein 3 (Zika virus) (UniProt A0A024AXB9); assay: Inhibition of ZIKV NS2B-NS3 protease expressed in Escherichia coli BL21(DE3) using Boc-Gly-Arg-Arg-AMC as substrate at 100 uM by FRET assay; method in brief: as §5
[15] = target: Genome polyprotein (dengue virus type 2) (UniProt P29990); assay: Inhibition of DENV2 NS2B-NS3 protease expressed in Escherichia coli BL21(DE3) using Boc-Gly-Arg-Arg-AMC as substrate at 200 uM by FRET assay; method in brief: as §5
[16] = target: T2, Nonstructural protein 3 (Zika virus); assay: Inhibition of ZIKV NS2B-NS3 protease expressed in Escherichia coli BL21(DE3) using Boc-Gly-Arg-Arg-AMC as substrate at 200 uM by FRET assay; method in brief: as §5
dengue virus type 2 = assay: Antiviral activity against DENV2 New Guinea C infected in human Huh7 cells assessed as decrease in viral RNA expression at 10 uM measured up to 72 hrs by firefly luciferase assay; assay type: functional, organism-based; settings: Huh-7, time hrs <=72
Method in brief: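 Huh7 cells electroporated with in vitro transcribed DENV2 NGC subgenomic replicon RNA (firefly luciferase), 4×10^6 cells per 10 µg RNA. Compound at 10 µM or DMSO is added 4 h post-electroporation in medium with 15 mM HEPES and replenished at 48 h. Lysates are taken at 4–96 h and replication is expressed relative to the 4 h input value. Duplicate luminometer reads; mean ± SD, n = 3.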

Huh-7 = assay: Cytotoxicity against human Huh-7 cells assessed as cell viability after 96 hrs by CellTiter-Glo Luminescent cell viability assay; assay type: cell-based; settings: huh-7, 96 h
Method in brief: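 Huh7 cells seeded at 4×10^3 per well and treated one day later with 1.25–40 µM compound or DMSO for 96 h. ATP-based luminescent viability read-out, normalized to untreated cells.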

Zika virus [17] = assay: Antiviral activity against ZIKV H/PF/2013 infected in human Huh7 cells assessed as decrease in viral RNA expression at 10 uM measured up to 72 hrs by renilla luciferase assay; assay type: functional, organism-based; settings: Huh-7, time hrs <=72
Method in brief: (§6)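 Huh7 cells electroporated with in vitro transcribed ZIKV H/PF/2013 subgenomic replicon RNA (Renilla luciferase, coelenterazine substrate). Compound at 10 µM or DMSO is added 4 h post-electroporation in medium with 15 mM HEPES and replenished at 48 h. Lysates are taken at 4, 24, 48, 72 and 96 h and normalized to the 4 h input value. Duplicate reads; mean ± SD, n = 3.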

Zika virus [18] = assay: Antiviral activity against ZIKV H/PF/2013 infected in human Huh7 cells assessed as decrease in viral RNA expression at 10 uM measured up to 96 hrs by renilla luciferase assay; assay type: functional, organism-based; settings: Huh-7, time hrs <=96; method in brief: as §6
[19] = Inhibition of DENV2 NS2B-NS3 protease T120A/N167Q mutant expressed in Escherichia coli BL21(DE3) using Boc-Gly-Arg-Arg-AMC as substrate by FRET assay; parameters: species or system dengue virus type 2; method in brief: as §2

SMILES	Stabilty [1] [%]	pIC50 (Genome polyprotein)	remaining at 1.5 h [2] [%]	Stabilty [3] [%]	remaining at 0.25 h [4] [%]	Activity [5] [%]	Stabilty [6] [%]	Activity (Trypsin (Homo sapiens)) [%]	Activity [7] [%]	remaining at 20 h [8] [%]	pIC50 (Nonstructural protein 3)	Activity [9] [%]	Activity [10] [%]	Activity [11] [%]	Activity [12] [%]	inhibition [15]	inhibition [16]	Activity (dengue virus type 2)	further results
O=C(Nc1nc2cc(O)c(O)cc2s1)c1ccccc1	67	4.57	95	61	95	77	83	80	57	95	5.04	100	90	75	91				
O=C(Nc1ccccc1)c1cc2c(O)cc(O)cc2o1																			inhibition [13]: 51%; inhibition [14]: 62%
Nc1cc2cc(C(=O)Nc3ccccc3)oc2cc1O																34%	52%		
O=C(Nc1ccccc1)c1cc2cc(O)ccc2o1																inactive	inactive		
COc1cc2nc(NC(=O)c3ccc(I)cc3)sc2cc1OC																		Active	
O=C(Nc1nc2cc(O)c(O)cc2s1)C(c1ccccc1)c1ccccc1	83	4.95	95	83	95	96	83	85	73	95	6.02	62	77	95	86			Active	Activity (Huh-7): Non-Toxic
COc1cc2nc(NC(=O)C(c3ccccc3)c3ccccc3)sc2cc1OC																		Active	Activity (Zika virus [17]): inactive
O=C(Nc1ccccc1)[C@@H]1CCCN1C(=O)c1cc2cc(O)c(O)cc2o1	83	5.19	95	83	95	78	83	88	81	95	5.61	82	99	81	93				
O=C(Nc1ccccc1)c1cc2cc(O)c(O)cc2o1	83	6.16	95	83	95	58	83	96	64	95	5.98	91	52	97	93			Active	Activity (Zika virus [18]): Active; pIC50 [19]: 6.14; Activity (Huh-7): Non-Toxic
O=C(Nc1ccccc1)c1cc2ccc(O)cc2o1																inactive	inactive		
O=C(Nc1ccccc1)c1cc2cc([N+](=O)[O-])c(O)cc2o1																19%	48%		
